# Laboratory results reported in ChEMBL document CHEMBL4513216, “Probing the Open Global Health Chemical Diversity Library for Multistage-Active Starting Points for Next-Generation Antimalarials” (ACS Infect Dis, 2020).
# Assay: Toxicity liver stage against HepG2, at 10uM
# Type: cell-based
# Design: test concentration 10 uM, cell line HepG2-A16-CD81EGFP
# Conditions: human, HepG2-A16-CD81EGFP cells; read-out: INHIBITION
# Procedure, shortened: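 Uninfected HepG2-A16-CD81EGFP cells, 3 × 10^3 per well, 1536-well, plated on prespotted compound at 10 μM final, parasite-free screening media added to match infected plates; puromycin 10 μM positive, DMSO 0.5% negative; run in parallel with 48 h PbLuc assay at 37 °C, 5% CO2; viability by CellTiter-Glo luminescence, normalized to controls.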
row,SMILES,cytotoxicity at 10 µM
1,CN(CCc1ccccc1)Cc1nc(-c2cnccn2)no1,-0.911%
2,CCCN1CCN(C(=O)CCn2cccc2)CC1,6.14%
3,CCOc1ccccc1C(=O)N1CC(=O)N(C2CCC2)CC(O)C1 (centres undefined),2.55%
4,NC(=O)[C@@H]1CN2CCN(C(=O)C3CC3)C[C@@H]2[C@H]1c1ccccc1,3.88%
5,N#Cc1cccc(CN2CCO[C@@H]3CNC[C@@H]32)c1,8.94%
6,O=C(NC1CC1)N1CCOC2(CCCN(c3cccc(F)c3)C2)C1 (centres undefined),4.23%
7,CN(C)C(=O)N1CCCC2(CCN(Cc3ccc(Cl)c(F)c3)C2)C1 (centres undefined),7.07%
8,CN1C2(CCN(Cc3ccc(F)cc3)C2)c2ccccc2S1(=O)=O (centres undefined),13.5%
9,CC1=N[C@@]2(CC[C@@H]3CN(C(=O)NC(C)C)C[C@@H]32)C(=O)N1CC1CC1,7.1%
10,Cn1cnc2c1C(COCc1cccnc1)N(Cc1ccccc1)CC2 (centres undefined),13.5%
11,Cc1occc1C(=O)N1C[C@@H](C(=O)N2CCCCO2)C[C@H]2OCC[C@H]21,12.1%
12,O=C(c1ccno1)N1CCO[C@]2(CCC[C@@H]2COCc2ccncc2)C1,10.2%
13,c1cncc(CN2CCCn3nnc(CN4CCCCC4)c3C2)c1,12.8%
14,O=c1cc2c(nn1CN1CCN(c3ccccc3)CC1)CCC2,7.13%
15,CC(C)CC1SCC(=O)Nc2c1cnn2C(C)C (centres undefined),1.11%
16,O=C(CSC1=NS(=O)(=O)c2cc(F)ccc2N1)Nc1cccc(Cl)c1,3.92%
17,Cc1cc(S(=O)(=O)N2CCC(S(C)(=O)=O)CC2)ccc1F,6.25%
18,Cc1cc2nc(SCC(=O)N3CCCC3)n(-c3ccccc3)c(=O)c2[nH]1,-6.34%
19,O=C1N(Cc2cccnc2)CCC12CCCNC2 (centres undefined),3.52%
20,CN1CC(Oc2ccc(Cl)cc2)=NC(SCC(=O)Nc2ccccc2)=N1,-0.943%
21,Cc1nc(N2CCCC2)ncc1-c1cc(O)n2ncnc2n1,10.6%
22,O=C(c1cnccn1)N1CCCC(C2=Nc3ccccc3S(=O)(=O)N2)C1 (centres undefined),-0.055%

row,SMILES,cytotoxicity at 10 µM
1,Cc1cc2ncc(CN(C)C)c(C3CCN(C)CC3)n2n1,-1.19%
2,O=C1CO[C@H]2CCN(C(=O)c3ccc4c(c3)CCCC4)CC[C@@H]2N1,0.905%
3,CCN(Cc1ccccc1O)CC1(C)Cc2c(N)nc(N)nc2O1 (centres undefined),2.15%
4,CN1CCN(C2CCN(CC(O)c3ccccc3)CC2)C1=O (centres undefined),1.76%
5,CNc1nnc(SCc2nnc(C(C)(C)C)o2)s1,-1.05%
6,Cc1nc(C)n(CC2CCCN2Cc2ccc(F)cc2C#N)n1 (centres undefined),-2.59%
7,COC(=O)C1CCCN1C(=O)c1ccc(Br)cc1F (centres undefined),2.96%
8,CCCOc1cc(CNC(=O)Nc2cccc(C(C)=O)c2)ccn1,-1%
9,CC(C)c1nnc2n1CCN(c1nc3ccccc3o1)C2,4.12%
10,Cn1ccc(C(=O)Nc2nc(-c3ccc(Cl)cc3)n[nH]2)cc1=O,-12.3%
11,CC(=O)N1CCCC(C(=O)N2CCC(=Cc3cccc(F)c3)CC2)C1 (centres undefined),12%
12,CCN1CCN(C2CCN(C(C(N)=O)c3ccc(F)cc3)CC2)C1=O (centres undefined),-20%
13,COc1ccc(NC(=O)N(C)Cc2ccc(Br)o2)cn1,12%
14,CCN(CC1CCOC1)C(=O)CSCC(=O)Nc1ccc(C)cc1 (centres undefined),-7.04%
15,CC(C)Oc1ncc(C(=O)N2CCC(CC(N)=O)CC2)cc1Cl,-9.47%
16,COc1ccc(C)cc1NC(=O)Cn1nc(C)c(C#N)c1N,-22.9%
17,CC(NC(=O)Nc1nccs1)c1ccc(S(C)(=O)=O)cc1 (centres undefined),7.04%
18,CCOC1CCCN(C(=O)c2ccccc2NCc2cccnc2)C1 (centres undefined),0.595%
19,CCCN(CC1CC1)C(=O)Cn1ccccc1=O,9.09%
20,CCCN(CC(=O)NC)C(=O)c1ccc(-c2ccsc2)nc1C,-14.3%
21,N#CC1(C(=O)Nc2ccc(OC(F)F)cc2)CCCC1,-11.1%
22,c1csc(CNCC2COCc3c(-c4ccsc4)nnn3C2)n1 (centres undefined),-113%

row,SMILES,cytotoxicity at 10 µM
1,CC(C)C(=O)N1CCOC2(COCCN(c3ncccn3)C2)C1 (centres undefined),-114%
2,O=c1c(-c2ccnc(NC3CCOCC3)n2)cnc2sc(Cl)cn12,-0.962%
3,Cc1cc(C)cc(CCC(=O)NC(C)c2nnn[nH]2)c1 (centres undefined),0.686%
4,CN1CCC(n2nc(Cc3cccs3)nc2-c2ccncc2)CC1,-7.76%
5,COC[C@@]12CC[C@@H](N3CCOCC3)C[C@H]1CCN(c1ccc(Cl)cn1)C2,-5.14%
6,CCNc1ccnc(N2Cc3cnc(CC(C)C)nc3C2)n1,10.4%
7,CCSc1ccc(C(=O)N2CCC3(CC2)[C@H](O)C[C@@H]3O)s1,1.34%
8,CC(C)n1cnnc1CN1C(=O)CCc2ccccc21,0.0849%
9,CC(C)CC(O)C1CCN(C(=O)c2coc(CN3CCOCC3)c2)CC1 (centres undefined),-7.27%
10,Cc1nccn1CCN(C)C(=O)C1CCN(C(=O)C2CCC2)CC1,-1.45%
11,NC(=O)COc1ccc(CN2CC[C@@]3(O)CCCC[C@H]3C2)cc1Cl,-6.87%
12,c1cc2c(cc1Cn1cc(C3CCCNC3)nn1)CCCO2 (centres undefined),-5.24%
13,Cc1cc(NCCc2c(C)n[nH]c2C)nc(-c2cccnc2)n1,-0.355%
14,COc1ccc(CNC2CCCc3nc(N(C)C)ncc32)c(OC)c1 (centres undefined),1.42%
15,Cc1[nH]c2ccc(CNc3cc(C#N)ccn3)cc2c1C,-8.4%
16,Cc1cc(NCCc2nnc(N)s2)nc(-c2cccnc2)n1,-5.44%
17,Cc1ccc2nc(-c3nc4c([nH]3)CC(C)(C)CNC4=O)cn2c1,5.31%
18,CCOCCn1c(=O)[nH]c2cc(C(=O)N(C)Cc3cc(C)[nH]n3)ccc21,-0.673%
19,Cc1ccccc1CCC(=O)N1CCc2ncnc(NCCO)c2CC1,-21%
20,Cc1csc2c(N3CCNC(C(=O)NCc4cccnc4)C3)ncnc12 (centres undefined),1.74%
21,Cc1cncc(C(=O)N2CCCC(C(=O)CCc3ccccc3)C2)c1 (centres undefined),-10.1%
22,COc1ccc(C(=O)N2CC[C@H](CO)[C@H](O)C2)c(C)c1,-11.5%

row,SMILES,cytotoxicity at 10 µM
1,CCCS(=O)(=O)NCC1CCOc2ccccc2C1 (centres undefined),-6.92%
2,COc1ccc(Cl)cc1C(=O)N1CCOC2(CNCCOC2)C1 (centres undefined),-9.73%
3,CN(C)[C@H]1CCCCN(C(=O)CCc2csc(N)n2)C1,-7.59%
4,Cc1cccc(CN2CCN(Cc3ccccc3)CC(O)C2)n1 (centres undefined),-8.42%
5,Cc1cnn(C2CN(CC(=O)NCC(C)C)C2)c1,-1.33%
6,Cc1cc(C)c(CNC(=O)NCC(O)c2ccccc2F)c(=O)[nH]1 (centres undefined),-0.185%
7,COc1ccc(C(O)CNC(=O)NCc2c(C)cc(C)[nH]c2=O)cc1 (centres undefined),-2.99%
8,O=C(NCc1ccccc1Cn1cncn1)C1CCCC1,-2.34%
9,CN(C(=O)CN1CCC(NC(=O)c2cccs2)CC1)c1ccccc1,-8.55%
10,O=C(NCc1cc[nH]n1)N1CCCC(N2CCCC2)C1 (centres undefined),-3.18%
11,CCCc1n[nH]c(C2CN(C(=O)c3cccnc3N(C)C)CCO2)n1 (centres undefined),-2.91%
12,CN1CC(C(=O)NCCOc2ccc3c(c2)OCO3)CC1=O (centres undefined),-4.35%
13,COCCCN1CCC(N(Cc2noc(C)n2)C(C)=O)C1 (centres undefined),-4.22%
14,Cc1cnn(C2CCCN(C(=O)CCc3c(C)noc3C)C2)c1 (centres undefined),-17.2%
15,Cn1cc(Cl)cc1C(=O)N1CCCN(Cc2ccccc2)CC1,-5.19%
16,CCS(=O)(=O)CCN1CCCC1c1noc(C)n1 (centres undefined),-10.4%
17,CN1CCOC(CNCc2coc(-c3ccccc3Cl)n2)C1 (centres undefined),-14.1%
18,O=C(NCc1cc[nH]n1)NCC(O)c1ccc(F)cc1 (centres undefined),-12%
19,CN(C)c1cc(CNC(=O)c2ccc(Br)cc2F)ccn1,-26%
20,Cc1nc(C)n(CC2CN(Cc3noc(C4CC4)n3)CCO2)n1 (centres undefined),-8.15%
21,Cc1cc(NC(=O)CCN2CCCCC2Cn2cncn2)no1 (centres undefined),4.23%
22,CCNC(c1ccc(CC)cc1)c1cccnc1 (centres undefined),-5.4%

row,SMILES,cytotoxicity at 10 µM
1,CCn1nc2c(cc1=O)CN(CCCN1CCCC1=O)CC2,-13.9%
2,CN(Cc1nnc2n1CCC2)C(=O)c1ccc2c(c1)OCO2,-18.2%
3,Cc1cc(C)n(CCC(=O)N2CCCC(c3cc(C(N)=O)[nH]n3)C2)n1 (centres undefined),-29.3%
4,Cc1occc1CNC(=O)NCCN(C)C1CCCC1,-19.5%
5,CC(C(N)=O)S(=O)(=O)Cc1cc(Cl)c2c(c1)OCO2 (centres undefined),-14.2%
6,Cc1cc(NC(=O)NCc2ccccn2)n(C)n1,2.14%
7,CN1CCCc2cc(CNC(=O)c3ccc(NC4CC4)nc3)ccc21,-3.03%
8,COc1cc(C)nc(N2CCN(C(=O)c3ccc(Cl)o3)CC2)n1,-3.22%
9,CN(Cc1cn2ccccc2n1)C1CCCN(c2cccnn2)C1 (centres undefined),-9.78%
10,CN(C)c1ccc(C(=O)N2CCN(Cc3cscn3)CC2)cc1F,-11.7%
11,Cc1ccc(CC(=O)N2CCCCC2c2nc(C)cs2)cn1 (centres undefined),2.6%
12,COc1ccc(CN2CCCn3nnc(COCC4CC4)c3C2)cc1,-110%
13,O=C(C[C@@H]1COC[C@H]2CN(CC3CC3)C[C@@H]12)N1CCCCO1,4.08%
14,Cc1ccnc(OC[C@@]23CCO[C@@H]2CCN(c2ncc(F)cn2)C3)n1,10.9%
15,CC(C)NC(=O)[C@H]1C[C@@H]2[C@@H](C1)OCCN2Cc1ccsc1,9.49%
16,COCCNC(=O)[C@@H]1CN(Cc2sccc2C)C[C@H]2OCC[C@H]21,2.98%
17,CC(C)NC(=O)[C@H]1C[C@@H]2[C@@H](C1)OCCN2Cc1nccs1,6.1%
18,O=C(N1CCOCC1)[C@@]12CCO[C@@H]1CCN(C1CCC1)C2,3.33%
19,CN(C)Cc1cnc2n1CCN(Cc1ccsc1)CC2,-10.4%
20,CN1CCO[C@@H]2CN(C(=O)NCc3ccccc3)CC[C@@H]2C1,-104%
21,O=C(c1ccc(F)cc1)N1C[C@H]2CCC[C@@]2(COCc2ccncc2)C1,8.04%
